Experimental data: ChEMBL document CHEMBL4619779, “Tideglusib and Its Analogues As Inhibitors of Staphylococcus aureus SrtA” (J Med Chem, 2020)
Activity calls are given as the source filed them. No cut-off for these calls is given here.

Key:
Staphylococcus aureus [1] = test: Antibacterial activity against Staphylococcus aureus subsp. aureus str. Newman assessed as reduction in bacterial growth at 200 uM incubated for 24 hrs; format: functional, organism-based
In short: (§1)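 Overnight culture diluted 1:1000 in TSB, grown to A600 0.6-0.8, then diluted 1:400 in TSB. Aliquots incubated with the compound at a range of concentrations. A600 read every 1 hr for 24 hr to build growth curves. Technical triplicates per point; three independent experiments.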

Staphylococcus aureus [2] = test: Antibacterial activity against Staphylococcus aureus subsp. aureus str. Newman assessed as reduction in bacterial growth incubated for 24 hrs; format: functional; in short: as §1
Staphylococcus aureus [3] = test: Antibiofilm activity against Staphylococcus aureus subsp. aureus str. Newman assessed as reduction in biofilm biomass at 25 to 100 uM incubated for 18 hrs by Crystal violet staining assay; format: functional, organism-based
In short: (§2)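 Overnight culture diluted 1:100 in TSB, plated in quadruplicate with inhibitor, and held static at 37 °C for 18 hr. Wells rinsed with PBS, and the dried, fixed biofilm stained with 0.1% crystal violet for 15 min. Stain dissolved in 30% acetic acid and absorbance read at 595 nm. Three independent experiments.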

Staphylococcus aureus [4] = test: Effect on cell growth of Staphylococcus aureus subsp. aureus USA300 at 150 ug/ml; format: organism-based; in short: as §1
Staphylococcus aureus [5] = test: Antibiofilm activity against Staphylococcus aureus subsp. aureus USA300 assessed as reduction in biofilm formation at 25 to 100 uM incubated for 18 hrs by Crystal violet staining assay; format: functional, organism-based; in short: as §2
Sortase A [6] = target: T1, Sortase A (Staphylococcus aureus, UniProt Q9S446, DELTAN24); test: Inhibition of Staphylococcus aureus SrtA delta N24 mutant expressed in Escherichia coli BL21 (DE3) using Abz-LPATG-Dnp substrate incubated for 20 mins by FRET-based assay
In short: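 His-tagged SrtAΔN24 (1 µM) was preincubated 20 min at rt with compound (0.2–100 µM) in 50 mM Tris-HCl pH 7.5, 150 mM NaCl, 5 mM CaCl2. Abz-LPATG-Dnp was added at 10 µM and fluorescence (ex 309 / em 420 nm) was read each minute for 20 min. IC50 came from a sigmoidal fit. Technical triplicates, three independent experiments.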

Staphylococcus aureus [7] = test: Antibacterial activity against Staphylococcus aureus subsp. aureus USA300 infected in BALB/c mouse model of systemic infection assessed as prolongation of time to death at 40 mg/kg/day, ip for 10 days; format: functional, organism-based
In short: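 BALB/c females, 6 weeks old, n = 10. USA300 grown 3 hr at 37 °C from a 1:1,000 dilution of overnight culture, washed, suspended in PBS. Compound suspended in ddH2O with 4% Tween 80 and 4% DMSO, given i.p. at 40 mg/kg every 24 hr; saline placebo. Mice challenged periorbitally 4 hr after the first dose. Survival followed over 10 days.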

[8] = Cmax in mouse at 10 mg/kg, ip administered as single dose; format: ADME, organism-based; design: dose 10 mg/kg, route intraperitoneal; conditions: in vivo
[9] = test system: Sortase A (Staphylococcus aureus), Q9S446 [UNDEFINED MUTATION]; test: Reversible inhibition of Staphylococcus aureus SrtA delta N24 mutant expressed in Escherichia coli BL21 (DE3) assessed as reduction in IsdA (64 to 323 residues) transpeptidation incubated for 20 mins followed by 10 fold compound dilution by SDS-PAGE analysis
[10] = test system: Sortase A (Staphylococcus aureus), Q9S446 [UNDEFINED MUTATION]; test: Time dependent inhibition of Staphylococcus aureus SrtA delta N24 mutant expressed in Escherichia coli BL21 (DE3) assessed as reduction in IsdA (64 to 323 residues) transpeptidation by SDS-PAGE analysis
[11] = test system: Sortase A (Staphylococcus aureus), Q9S446 [UNDEFINED MUTATION]; test: Effect on structural folding of Staphylococcus aureus SrtA delta N24 mutant expressed in Escherichia coli BL21 (DE3 assessed as induction of gross structural perturbations by CD spectroscopy
In short: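 SrtAΔN24 at 10 µM was incubated with compound dissolved in methanol, and CD spectra were recorded. Two independent experiments.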

[12] = test system: Sortase A (Staphylococcus aureus), Q9S446 [UNDEFINED MUTATION]; test: Inhibition of SrtA delta N24 mutant in Staphylococcus aureus subsp. aureus str. Newman reduction in abundance of anchored SpA by FITC-labeled human IgG fluorescence based assay
In short: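 Newman wild type and ΔsrtA were diluted 1:1000 in TSB and grown at 37 °C with inhibitor until A600 reached 1.0. Cells were PBS-washed, labelled with FITC-human IgG for 30 min at rt, and washed again before fluorescence was read. Triplicate wells, three independent experiments, unpaired two-tailed t-test.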

Sortase A [13] = target: T1, Sortase A; test: Inhibition of Staphylococcus aureus SrtA delta N24 mutant expressed in Escherichia coli BL21 (DE3) assessed as reduction in IsdA (64 to 323 residues) transpeptidation incubated for 20 mins by SDS-PAGE analysis
In short: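 His-tagged SrtAΔN24 (100 µg) was preincubated 20 min at rt with compound (1–25 µM) in 50 mM Tris-HCl pH 7.5, 150 mM NaCl, 5 mM CaCl2. IsdA64-323 (150 µg) and 3 mM Gly3 were then added for 1.5 hr at 37 °C. […] Three independent experiments.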

[14] = test system: Sortase A (Staphylococcus aureus), Q9S446 [UNDEFINED MUTATION]; test: Inhibition of SrtA delta N24 mutant in Staphylococcus aureus subsp. aureus str. Newman reduction in abundance of anchored SpA at 50 to 200 uM by Western blot analysis
In short: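 Newman was diluted 1:1000 and grown at 37 °C with inhibitor to A600 3.0. Cells were PBS-washed and digested with lysozyme for 30 min at 37 °C. Protoplasts were removed and the supernatant (cell wall fraction) was separated by SDS-PAGE and immunoblotted for SpA, with ClpP as the loading control. Three independent experiments.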

Staphylococcus aureus [15] = test: Antibacterial activity against Staphylococcus aureus subsp. aureus USA300 infected in BALB/c mouse model of systemic infection assessed as mouse survival at 40 mg/kg/day, ip for 10 days; format: functional; conditions: 240 h
In short: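 BALB/c females, 6 weeks old, n = 10. Drug suspended in ddH2O with 4% Tween 80 and 4% DMSO, given i.p. at 40 mg/kg every 24 hr. Saline was the placebo. Challenge by periorbital injection of USA300 4 hr after the first dose, about 1 × 10^8 CFU (lethal). Survival was followed for 10 days.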

[16] = test system: Sortase A (Staphylococcus aureus), Q9S446 [UNDEFINED MUTATION]; test: Inhibition of Staphylococcus aureus SrtA delta N24 mutant expressed in Escherichia coli BL21 (DE3) using Abz-LPATG-Dnp substrate incubated for 20 mins in presence of 0.01% v/v Triton X-100 by FRET-based assay
[17] = test system: Sortase A (Staphylococcus aureus), Q9S446 [UNDEFINED MUTATION]; test: Covalent binding affinity to Staphylococcus aureus SrtA delta N24 mutant assessed as induction of m/z shift incubated for 12 hrs by ESI-LC/MS analysis
In short: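 His-tagged SrtAΔN24 preincubated 12 hr with or without a 10-fold excess of compound. Diluted in 50% acetonitrile / 0.2% formic acid, run on a C8 column with a 10–90% acetonitrile gradient over 11 min, then ESI-TOF MS. MTSET served as the covalent reference.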

[18] = Solubility in PBS in presence of 1% DMSO by LC/MS analysis; format: physicochemical; conditions: PBS with 1% DMSO

With `O=c1sn(-c2cccc3ccccc23)c(=O)n1Cc1ccccc1` [TIDEGLUSIB] the inhibition (Staphylococcus aureus [1]) was “Active”, the MIC (Staphylococcus aureus [2]) was greater than 100 µg/mL and the Activity (Staphylococcus aureus [3]) was “Active”. The Activity (Staphylococcus aureus [4]) was “Non-Toxic”, the Activity (Staphylococcus aureus [5]) was “Active” and the IC50 (Sortase A [6]) was 0.6 µM. For the same compound, the Activity (Staphylococcus aureus [7]) was “Active”, the Cmax [8] was 137 ng/mL and the inhibition [9] was “Active”. The TDI [10] was “inactive”, the Activity [11] was “inactive” and the inhibition [12] was “Dose-dependent effect”. For the same compound, the IC50 (Sortase A [13]) was 5.9 µM, the inhibition [14] was “Active” and the survival at 40 mg/kg/day (Staphylococcus aureus [15]) was 40%. For the same compound, the inhibition [16] was “Active”, the Activity [17] was “inactive” and the solubility [18] was 11 µg/mL.
